Drawing on ChEMBL document CHEMBL3593170 (J Nat Prod, 2015), this text covers Activity, max activation and EC50 for 15 compounds.

The target in series [1] is T1, Transient receptor potential cation channel subfamily V member 1 (Homo sapiens, UniProt Q8NER1). The experiment in a line: Activation of human TRPV1 expressed in TREx-HEK cells at 300 uM by Fluo-4 AM dye-based Ca2+ imaging assay. It is filed as cell-based. In outline: (§1)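 TREx HEK cells stably expressing hTRPV1 (tetracycline 1 μg/mL induction) or parental TREx HEK cells lacking TRPV1, Fluo-4 AM (3 μM, 1 h, 37 °C) loaded; compounds at 300 μM, capsazepine 30 μM co-added where stated; Ca2+ at 37 °C as % of 5 μM ionomycin; mean ± SEM, n = 3−7.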
T1 sequence (Q8NER1 whole entry): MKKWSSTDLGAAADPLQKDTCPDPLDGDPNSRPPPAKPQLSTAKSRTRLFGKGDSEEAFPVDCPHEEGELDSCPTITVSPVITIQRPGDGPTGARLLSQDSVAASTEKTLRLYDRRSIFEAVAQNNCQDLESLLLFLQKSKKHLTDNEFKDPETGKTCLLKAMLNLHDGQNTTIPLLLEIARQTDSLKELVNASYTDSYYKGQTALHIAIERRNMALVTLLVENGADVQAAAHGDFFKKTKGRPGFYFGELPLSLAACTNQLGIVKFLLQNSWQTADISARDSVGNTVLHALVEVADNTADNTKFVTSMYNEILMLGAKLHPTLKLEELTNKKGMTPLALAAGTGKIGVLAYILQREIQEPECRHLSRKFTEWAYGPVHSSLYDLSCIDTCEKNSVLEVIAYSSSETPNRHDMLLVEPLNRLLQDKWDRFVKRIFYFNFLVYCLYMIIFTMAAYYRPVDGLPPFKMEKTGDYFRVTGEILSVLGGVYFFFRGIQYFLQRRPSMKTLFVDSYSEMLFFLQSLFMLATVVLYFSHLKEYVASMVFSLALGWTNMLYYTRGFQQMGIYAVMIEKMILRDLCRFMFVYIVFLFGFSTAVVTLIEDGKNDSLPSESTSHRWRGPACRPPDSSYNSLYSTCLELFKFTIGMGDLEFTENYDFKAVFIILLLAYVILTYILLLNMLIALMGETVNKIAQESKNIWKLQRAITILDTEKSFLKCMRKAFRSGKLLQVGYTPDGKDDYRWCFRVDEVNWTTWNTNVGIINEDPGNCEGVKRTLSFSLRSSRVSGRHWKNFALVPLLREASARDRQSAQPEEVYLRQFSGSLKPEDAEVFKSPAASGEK

Series [2] concerns the target Transient receptor potential cation channel subfamily M member 8 (Mus musculus) (UniProt Q8R4D5). The series can be described thus: Agonist activity at mouse TRPM8 expressed in TREx-HEK cells at 300 uM by Fluo-4 AM dye-based Ca2+ imaging assay. Format: cell-based. In short, it runs like this: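 Mouse TRPM8 stably expressed in TREx HEK cells, induced with 1 μg/mL tetracycline; Fluo-4 AM 3 μM loading, 1 h, 37 °C; compounds 300 μM freshly diluted from DMSO; Ca2+ change read at 37 °C; ionomycin 5 μM for maximum fluorescence; menthol 100 μM agonist control, BCTC 10 μM antagonist.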

Series [3] deals with T1, Transient receptor potential cation channel subfamily V member 1. The series can be described thus: Activation of human TRPV1 expressed in TREx-HEK cells by Fluo-4 AM dye-based Ca2+ imaging assay relative to 10 uM capsaicin. Format: cell-based.
The nature of series [4]: Effect on Ca2+ response in TREx-HEK cells at 1 uM by Fluo-4 AM dye-based Ca2+ imaging assay. Particulars: human. It is filed as ADME, cell-based. In short, it runs like this: (§2)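 Tetracycline-induced (1 μg/mL, 24 h after seeding) TREx HEK cells stably expressing hTRPA1, or TREx HEK cells not expressing TRPA1; Fluo-4 AM 3 μM loading 1 h 37 °C; Ca2+ change read at 37 °C. Response as % of 5 μM ionomycin; mean ± SEM, n = 3−8.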

The target of series [5] is T2, Transient receptor potential cation channel subfamily A member 1 (Homo sapiens, UniProt O75762). The experiment in a line: Activation of human TRPA1 expressed in TREx-HEK cells by Fluo-4 AM dye-based Ca2+ imaging assay relative to 100 uM ITC. Format: cell-based.
T2 sequence (O75762 whole entry): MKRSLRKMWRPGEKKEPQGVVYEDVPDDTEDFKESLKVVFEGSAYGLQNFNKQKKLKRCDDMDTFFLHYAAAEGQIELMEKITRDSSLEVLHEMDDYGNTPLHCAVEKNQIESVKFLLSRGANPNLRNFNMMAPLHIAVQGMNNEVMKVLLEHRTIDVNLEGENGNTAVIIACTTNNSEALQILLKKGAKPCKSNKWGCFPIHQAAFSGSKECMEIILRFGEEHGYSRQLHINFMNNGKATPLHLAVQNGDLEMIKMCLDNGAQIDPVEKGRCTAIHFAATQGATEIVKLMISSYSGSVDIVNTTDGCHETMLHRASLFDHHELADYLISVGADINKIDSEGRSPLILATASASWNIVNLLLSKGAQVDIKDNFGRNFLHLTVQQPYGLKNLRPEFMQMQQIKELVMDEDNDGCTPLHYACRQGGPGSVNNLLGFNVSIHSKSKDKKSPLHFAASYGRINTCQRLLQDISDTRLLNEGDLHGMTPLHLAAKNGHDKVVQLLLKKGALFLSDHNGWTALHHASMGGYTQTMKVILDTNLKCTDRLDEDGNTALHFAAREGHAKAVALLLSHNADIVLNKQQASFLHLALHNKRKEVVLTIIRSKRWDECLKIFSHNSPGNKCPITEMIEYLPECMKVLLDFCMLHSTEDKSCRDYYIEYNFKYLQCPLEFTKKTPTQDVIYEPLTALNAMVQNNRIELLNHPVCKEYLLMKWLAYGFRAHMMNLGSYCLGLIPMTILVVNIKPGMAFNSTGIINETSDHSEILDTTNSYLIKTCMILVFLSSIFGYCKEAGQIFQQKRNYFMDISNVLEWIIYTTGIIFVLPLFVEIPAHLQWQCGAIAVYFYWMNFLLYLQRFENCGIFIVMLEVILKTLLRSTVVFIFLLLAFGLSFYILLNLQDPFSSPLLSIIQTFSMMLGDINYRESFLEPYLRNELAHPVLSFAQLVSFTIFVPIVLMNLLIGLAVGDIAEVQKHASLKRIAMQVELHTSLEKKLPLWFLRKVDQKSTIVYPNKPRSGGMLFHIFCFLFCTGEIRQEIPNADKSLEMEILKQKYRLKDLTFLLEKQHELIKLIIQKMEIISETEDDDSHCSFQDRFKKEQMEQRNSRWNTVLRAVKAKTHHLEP
For series [6], the target named is T2, Transient receptor potential cation channel subfamily A member 1. The series can be described thus: Activation of human TRPA1 expressed in TREx-HEK cells by Fluo-4 AM dye-based Ca2+ imaging assay. It is filed as cell-based.
The target is the same in series [7]. The series can be described thus: Activation of human TRPA1 expressed in TREx-HEK cells at 1 uM in presence of TRPA1 antagonist HC030031 by Fluo-4 AM dye-based Ca2+ imaging assay. It is filed as cell-based. In outline:
as §2

Series [8] shares this target. The experiment in a line: Activation of human TRPA1 expressed in TREx-HEK cells at 1 uM by Fluo-4 AM dye-based Ca2+ imaging assay. Format: cell-based. In short, it runs like this:
as §2

Series [9] deals with T1, Transient receptor potential cation channel subfamily V member 1. The series can be described thus: Activation of human TRPV1 expressed in TREx-HEK cells by Fluo-4 AM dye-based Ca2+ imaging assay. Format: cell-based.
Series [10] in a line: Effect on Ca2+ response in TREx-HEK cells at 300 uM by Fluo-4 AM dye-based Ca2+ imaging assay. Format: ADME, cell-based. Particulars: human. In outline: as §1
Series [11] deals with T1, Transient receptor potential cation channel subfamily V member 1. The experiment in a line: Activation of human TRPV1 expressed in TREx-HEK cells at 300 uM in presence of TRPV1 antagonist CPZ by Fluo-4 AM dye-based Ca2+ imaging assay. Format: cell-based. In short, it runs like this:
as §1

A short description of series [12]: Effect on Ca2+ response in TREx-HEK cells at 30 uM by Fluo-4 AM dye-based Ca2+ imaging assay. It is filed as ADME, cell-based. Particulars: human. In short, it runs like this:
(§3)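 Tetracycline-induced (1 μg/mL, 24 h after seeding) TREx HEK cells stably expressing hTRPA1, or TREx HEK cells not expressing TRPA1; Fluo-4 AM 3 μM loading 1 h 37 °C; Ca2+ change read at 37 °C. Compounds in DMSO, diluted in measuring buffer just before addition; 1 μM (30 μM for one compound); HC030031 30 μM co-added where stated. Response as % of 5 μM ionomycin; mean ± SEM, n = 3−8.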

Series [13] deals with T2, Transient receptor potential cation channel subfamily A member 1. The series can be described thus: Activation of human TRPA1 expressed in TREx-HEK cells at 30 uM by Fluo-4 AM dye-based Ca2+ imaging assay. It is filed as cell-based. In short, it runs like this: as §3
The target is the same in series [14]. The experiment in a line: Activation of human TRPA1 expressed in TREx-HEK cells at 30 uM in presence of TRPA1 antagonist HC030031 by Fluo-4 AM dye-based Ca2+ imaging assay. Format: cell-based.

SMILES strings stand for the structures. Calls of active or inactive are those of the source. The calls are words filed in the database; no cut-off is given here.

Chain of Transient receptor potential cation channel subfamily M member 8 (Mus musculus) (Q8R4D5 whole entry): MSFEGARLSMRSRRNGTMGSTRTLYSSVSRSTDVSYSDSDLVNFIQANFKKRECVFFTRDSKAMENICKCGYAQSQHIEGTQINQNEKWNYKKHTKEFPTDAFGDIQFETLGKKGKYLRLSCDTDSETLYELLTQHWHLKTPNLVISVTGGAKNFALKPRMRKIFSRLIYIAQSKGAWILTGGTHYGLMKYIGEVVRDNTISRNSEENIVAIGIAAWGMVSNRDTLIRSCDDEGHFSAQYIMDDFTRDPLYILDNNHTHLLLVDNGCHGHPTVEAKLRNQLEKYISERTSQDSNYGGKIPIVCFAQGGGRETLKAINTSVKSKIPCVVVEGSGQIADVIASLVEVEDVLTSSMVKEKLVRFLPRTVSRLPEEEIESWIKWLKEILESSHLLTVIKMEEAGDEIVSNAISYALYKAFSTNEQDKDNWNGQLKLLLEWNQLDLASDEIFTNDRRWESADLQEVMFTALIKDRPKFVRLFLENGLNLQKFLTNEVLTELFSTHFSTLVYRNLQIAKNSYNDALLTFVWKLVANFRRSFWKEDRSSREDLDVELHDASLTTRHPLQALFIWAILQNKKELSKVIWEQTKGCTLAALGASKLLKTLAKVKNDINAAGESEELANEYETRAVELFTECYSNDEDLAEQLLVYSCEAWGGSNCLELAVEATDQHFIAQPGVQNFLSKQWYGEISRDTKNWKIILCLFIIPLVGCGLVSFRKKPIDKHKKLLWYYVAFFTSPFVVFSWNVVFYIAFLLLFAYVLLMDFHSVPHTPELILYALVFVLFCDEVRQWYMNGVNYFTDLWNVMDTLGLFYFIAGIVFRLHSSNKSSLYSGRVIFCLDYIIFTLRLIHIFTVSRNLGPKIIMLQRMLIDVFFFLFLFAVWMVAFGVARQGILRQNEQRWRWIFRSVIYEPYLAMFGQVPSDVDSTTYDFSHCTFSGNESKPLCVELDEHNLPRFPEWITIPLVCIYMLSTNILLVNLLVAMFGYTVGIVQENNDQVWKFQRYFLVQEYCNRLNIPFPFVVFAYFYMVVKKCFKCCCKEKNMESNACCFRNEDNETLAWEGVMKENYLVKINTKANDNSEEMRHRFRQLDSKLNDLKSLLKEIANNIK

What is called EC50 is the concentration giving half of the maximal effect. For the compound `C=CCCN=C=S`, the outcome in series [1], in series [2] and in series [7] was inactive. Further, the max activation result in series [3] is “inactive”. The Activity entry in series [4] is “Non-toxic”. Also, the max activation in series [5] is 95%. The results for the EC50 in [6] and in series [9] (trex-hek) were 360 nM and “Not Active”, respectively. Besides, the outcome in [8] was Active.
Take `C=CCCCCN=C=S`: the outcome in series [1], in series [2] and in series [7] was inactive. Also, in series [3], the max activation entry is “inactive”. Further, in [4], the Activity result was “Non-toxic”. Further, the max activation in series [5] stood at 93%. Further, the values for the EC50 in [6] and in series [9] (trex-hek) were 1040 nM and “Not Active”, respectively. Further, the result in series [8] was Active.
Regarding `C=CCN=C=S` [ALLYL ISOTHIOCYANATE], the outcome in series [1] and in series [8] was Active. In addition, the outcome in series [2], in [7] and in series [11] was inactive. The Activity entry in series [10] and in series [4] was “Non-toxic” in each case. For the same compound, the max activation in series [3] was determined as 25%; in [5] it was 97%. In addition, the EC50 in series [9] (read-out: EC50) amounted to 160000 nM.
Regarding `Oc1ccc(CN=C=S)cc1`, the result in [1] and in series [13] was Active. Moreover, the result in series [2], in [14] and in [11] was inactive. The Activity entry in series [10] and in series [12] was “Non-toxic” throughout. For the same compound, the max activation in series [3] amounted to 63%; in series [5] it was 96%. In addition, the results for the EC50 in series [6] and in [9] (read-out: EC50) were 20000 nM and 170000 nM, respectively.
For `CSCCCN=C=S`, the result in [1], in series [2] and in [7] was inactive. The max activation result in series [3] was “inactive”. In addition, the Activity result in series [4] is “Non-toxic”. The compound further registered a max activation in [5] of 94%. Also, the EC50 in series [6] was 450 nM; in [9] (trex-hek) it was “Not Active”. Moreover, the result in series [8] was Active.
Regarding `C=CCCCN=C=S`, the outcome in [1], in series [2] and in [7] was inactive. The max activation entry in series [3] was “inactive”. The Activity entry in series [4] is recorded as “Non-toxic”. The compound further registered a max activation in series [5] of 90%. Further, the EC50 in [6] is 540 nM; in [9] (trex-hek) it was “Not Active”. The result in series [8] was Active.
For `C=CCCCCCN=C=S`, the result in series [1], in series [2] and in [7] was inactive. For the same compound, in series [3], the max activation entry was “inactive”. The Activity result in [4] is “Non-toxic”. The compound also displayed a max activation in series [5] of 90%. Further, the EC50 is 1050 nM in series [6] and “Not Active” in series [9] (trex-hek). Moreover, the outcome in [8] was Active.
Consider `CSCCCCCN=C=S`, for which the outcome in series [1], in series [2] and in series [7] was inactive. Moreover, in [3], the max activation result is “inactive”. The Activity result in series [4] is reported as “Non-toxic”. Also, the max activation in [5] was 92%. Moreover, the EC50 is 500 nM in series [6] and “Not Active” in series [9] (trex-hek). The outcome in [8] was Active.
As for `CSCCCCCCN=C=S`, the result in series [1], in series [2] and in series [7] was inactive. In series [3], the max activation entry was “inactive”. For the same compound, in series [5], the max activation is 92%. Also, the EC50 is 580 nM in series [6] and “Not Active” in series [9] (trex-hek). Besides, the outcome in [8] was Active.
Take `S=C=NCc1ccccc1` [BENZYL ISOTHIOCYANATE]: the result in [1] and in series [8] was Active. Besides, the result in series [2], in series [7] and in [11] was inactive. Also, the Activity entry in series [10] and in series [4] was “Non-toxic” throughout. In addition, the max activation in series [3] was found to be 49%; in series [5] it was 95%. The EC50 in series [6] amounted to 250 nM; in [9] (read-out: EC50), 223000 nM.
`S=C=NCCc1ccccc1` [PHENETHYLISOTHIOCYANATE]: the outcome in series [1] and in [8] was Active. Further, the result in series [2], in [7] and in series [11] was inactive. Further, the Activity result in series [10] and in series [4] was “Non-toxic” each time. The values for the max activation in series [3] and in series [5] were 43% and 94%, respectively. In addition, the results for the EC50 in series [6] and in series [9] (read-out: EC50) were 370 nM and 180000 nM, respectively.
On to `CC(C)N=C=S` [ISOPROPYL ISOTHIOCYANATE], for which the result in [1] and in [8] was Active. The result in series [2], in series [7] and in series [11] was inactive. The Activity result in series [10] and in series [4] was “Non-toxic” in each case. The max activation in series [3] is 50%; in series [5], 82%. The EC50 in [6] is 530 nM; in [9] (read-out: EC50) it was 100000 nM.
Turning to `CSCCCCCCCN=C=S`, the outcome in series [1], in series [2] and in series [7] was inactive. Besides, the max activation entry in series [3] was “inactive”. Moreover, the Activity entry in [4] is on record as “Non-toxic”. Further, in series [5], the max activation came out at 90%. Besides, the EC50 in series [6] was 610 nM; in series [9] (trex-hek) it was “Not Active”. Further, the result in series [8] was Active.
Turning to `CCC(C)N=C=S` (centres undefined), the result in series [1] and in series [8] was Active. Further, the result in [2], in series [7] and in [11] was inactive. Moreover, the Activity entry in [10] and in series [4] was “Non-toxic” throughout. Further, the max activation in series [3] was determined as 62%; in series [5], 88%. For the same compound, the EC50 in series [6] was 680 nM; in series [9] (read-out: EC50) it was 100000 nM.
In the case of `CC(C)CN=C=S`, the result in series [2] and in series [7] was inactive. For the same compound, the max activation result in series [3] is “inactive”. Also, the Activity result in [4] is reported as “Non-toxic”. This compound returned a max activation in [5] of 89%. For the same compound, the EC50 in series [6] was 690 nM; in [9] (trex-hek), “Not Active”. Further, in series [8], the result was Active.
